# From ChEMBL document CHEMBL1141716, “Discovery and optimization of substituted piperidines as potent, selective, CNS-penetrant alpha4beta2 nicotinic acetylcholine receptor potentiators” (Bioorg Med Chem Lett, 2008)
# Active and inactive are the calls of the source. The rule behind the calls is not given here.
# Legend:
# [1] = molecular target: T1, Neuronal acetylcholine receptor; alpha4/beta2 (Homo sapiens, UniProt P17787+P43681); assay: Activation of human alpha4beta2 nAChR assessed as potentiation of submaximal response to nicotine induced current
# T1 sequence (P17787 whole entry): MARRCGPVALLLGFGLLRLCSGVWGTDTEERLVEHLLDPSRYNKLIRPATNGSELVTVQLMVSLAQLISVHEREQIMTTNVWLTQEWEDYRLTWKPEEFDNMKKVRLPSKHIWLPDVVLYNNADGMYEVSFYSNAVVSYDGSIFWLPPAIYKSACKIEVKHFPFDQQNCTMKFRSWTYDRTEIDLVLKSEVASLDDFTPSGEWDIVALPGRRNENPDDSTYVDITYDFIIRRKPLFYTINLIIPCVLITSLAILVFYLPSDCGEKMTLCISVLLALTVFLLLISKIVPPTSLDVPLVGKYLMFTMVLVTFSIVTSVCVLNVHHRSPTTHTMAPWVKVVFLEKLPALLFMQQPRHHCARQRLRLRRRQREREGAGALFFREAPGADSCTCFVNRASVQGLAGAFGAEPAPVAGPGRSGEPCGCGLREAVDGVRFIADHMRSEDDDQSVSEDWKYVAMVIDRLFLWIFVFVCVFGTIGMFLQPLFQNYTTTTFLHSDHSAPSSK
# T1 sequence (P43681 whole entry): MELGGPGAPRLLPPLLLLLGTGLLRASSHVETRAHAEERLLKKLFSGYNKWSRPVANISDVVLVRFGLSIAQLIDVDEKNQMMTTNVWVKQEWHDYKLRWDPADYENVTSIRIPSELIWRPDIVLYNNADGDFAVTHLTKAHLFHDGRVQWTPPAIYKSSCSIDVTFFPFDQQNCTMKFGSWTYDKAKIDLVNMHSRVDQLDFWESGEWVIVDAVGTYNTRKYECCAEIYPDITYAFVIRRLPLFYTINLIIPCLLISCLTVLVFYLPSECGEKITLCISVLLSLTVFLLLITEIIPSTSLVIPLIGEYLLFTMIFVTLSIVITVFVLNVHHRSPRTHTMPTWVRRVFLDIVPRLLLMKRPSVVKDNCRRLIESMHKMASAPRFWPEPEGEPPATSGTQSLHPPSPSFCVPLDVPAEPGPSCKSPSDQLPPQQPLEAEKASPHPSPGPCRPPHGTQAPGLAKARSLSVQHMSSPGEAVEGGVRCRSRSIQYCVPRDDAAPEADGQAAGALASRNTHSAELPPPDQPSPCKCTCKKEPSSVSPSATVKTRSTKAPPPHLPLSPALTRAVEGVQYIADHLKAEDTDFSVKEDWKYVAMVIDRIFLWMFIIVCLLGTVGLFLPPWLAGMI
# Procedure, shortened: (§1)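 Fluorescence-based functional assay; compounds first screened at 10 µM for increase of the fluorescent response to an EC₁₂ concentration of nicotine, actives then run dose–response; EC₅₀ and peak response recorded, efficacy expressed as % of maximal nicotine response; average of n ≥ 2.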
# [2] = molecular target: T1, Neuronal acetylcholine receptor; alpha4/beta2; assay: Activation of human alpha4beta2 nAChR assessed as potentiation of submaximal response to […] relative to maximal nicotine response; format: protein-complex assay; procedure, shortened: as §1
# [3] = Plasma concentration in Sprague-Dawley rat at 5 mg/kg, ip after 1 hr; format: ADME, organism-based; design: dose 5 mg/kg, route intraperitoneal
# Procedure, shortened: (§2)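 Rats dosed ip at 5 mg/kg in DMSO; sacrificed at 1 h; plasma, brain and CSF collected and drug concentrations measured.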
# [4] = Drug level in Sprague-Dawley rat brain at 5 mg/kg, ip after 1 hr; format: ADME, organism-based; design: dose 5 mg/kg, route intraperitoneal; details: read-out: Drug uptake; procedure, shortened: as §2
# [5] = Drug level in Sprague-Dawley rat CSF at 5 mg/kg, ip after 1 hr; format: ADME, organism-based, Cerebrospinal fluid; design: dose 5 mg/kg, route intraperitoneal; details: read-out: Drug uptake; procedure, shortened: as §2
# MDR1 = assay: Permeability efflux ratio in MDR1 expressing pig LLC-PK1 cells; format: ADME, cell-based, Sus scrofa
# [6] = molecular target: T1, Neuronal acetylcholine receptor; alpha4/beta2; assay: Displacement of [3H]cytisine from human alpha4beta2 nAChR at =>30 uM; format: protein-complex assay
# [7] = molecular target: Neuronal acetylcholine receptor subunit alpha-7 (Homo sapiens, UniProt P36544); assay: Activation of human alpha7 nAChR assessed as potentiation of submaximal response to nicotine induced current
# Sequence of Neuronal acetylcholine receptor subunit alpha-7 (P36544 whole entry): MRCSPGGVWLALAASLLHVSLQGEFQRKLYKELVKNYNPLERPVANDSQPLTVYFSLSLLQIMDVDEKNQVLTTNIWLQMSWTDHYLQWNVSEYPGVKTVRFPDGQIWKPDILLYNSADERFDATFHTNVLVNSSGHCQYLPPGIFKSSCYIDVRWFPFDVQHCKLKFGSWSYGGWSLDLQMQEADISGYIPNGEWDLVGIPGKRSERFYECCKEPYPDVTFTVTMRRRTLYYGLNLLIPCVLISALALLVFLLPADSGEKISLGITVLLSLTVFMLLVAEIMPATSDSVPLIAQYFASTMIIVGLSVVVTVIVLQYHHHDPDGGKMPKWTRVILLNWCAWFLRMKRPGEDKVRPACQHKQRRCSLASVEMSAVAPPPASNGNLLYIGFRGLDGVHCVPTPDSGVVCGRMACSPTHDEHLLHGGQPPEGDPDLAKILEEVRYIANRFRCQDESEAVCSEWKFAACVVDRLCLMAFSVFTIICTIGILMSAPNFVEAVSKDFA
# [8] = molecular target: Neuronal acetylcholine receptor; alpha4/beta2 (Rattus norvegicus, UniProt P09483+P12390); assay: Activation of rat alpha4beta2 nAChR by fluorescence assay; format: protein-complex assay
# Sequence of Neuronal acetylcholine receptor; alpha4/beta2 (Rattus norvegicus, UniProt P09483+P12390) (P09483 whole entry): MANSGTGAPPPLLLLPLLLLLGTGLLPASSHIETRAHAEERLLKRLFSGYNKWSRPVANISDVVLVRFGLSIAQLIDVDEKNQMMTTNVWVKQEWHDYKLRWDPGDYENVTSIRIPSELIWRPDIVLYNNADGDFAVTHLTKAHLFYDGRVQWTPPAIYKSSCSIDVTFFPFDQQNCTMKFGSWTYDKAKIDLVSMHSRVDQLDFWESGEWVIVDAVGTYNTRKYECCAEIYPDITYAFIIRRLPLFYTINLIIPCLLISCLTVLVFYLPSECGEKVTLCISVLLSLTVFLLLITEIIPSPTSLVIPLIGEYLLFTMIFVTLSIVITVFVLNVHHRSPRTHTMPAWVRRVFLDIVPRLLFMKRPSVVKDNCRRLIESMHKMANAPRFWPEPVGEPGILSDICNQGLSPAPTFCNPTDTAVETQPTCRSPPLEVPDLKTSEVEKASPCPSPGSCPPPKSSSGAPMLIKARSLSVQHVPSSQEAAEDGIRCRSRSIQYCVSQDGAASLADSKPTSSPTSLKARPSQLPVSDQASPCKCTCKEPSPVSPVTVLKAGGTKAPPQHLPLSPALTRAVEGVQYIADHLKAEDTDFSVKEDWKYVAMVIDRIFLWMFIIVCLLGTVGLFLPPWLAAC
# Sequence of Neuronal acetylcholine receptor; alpha4/beta2 (Rattus norvegicus, UniProt P09483+P12390) (P12390 whole entry): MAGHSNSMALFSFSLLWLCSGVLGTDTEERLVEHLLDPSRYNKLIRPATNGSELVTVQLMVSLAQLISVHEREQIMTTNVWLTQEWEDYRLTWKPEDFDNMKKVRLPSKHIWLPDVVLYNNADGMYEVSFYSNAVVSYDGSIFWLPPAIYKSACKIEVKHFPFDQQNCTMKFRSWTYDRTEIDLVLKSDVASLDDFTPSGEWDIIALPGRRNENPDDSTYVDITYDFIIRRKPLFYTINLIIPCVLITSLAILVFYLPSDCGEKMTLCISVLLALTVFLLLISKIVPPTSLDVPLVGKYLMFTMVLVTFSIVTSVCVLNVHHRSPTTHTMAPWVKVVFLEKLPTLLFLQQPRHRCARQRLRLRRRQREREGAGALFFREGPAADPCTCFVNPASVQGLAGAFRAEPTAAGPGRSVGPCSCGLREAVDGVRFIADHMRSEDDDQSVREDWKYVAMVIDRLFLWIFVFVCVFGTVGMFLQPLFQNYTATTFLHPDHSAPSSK
# [9] = molecular target: Neuronal acetylcholine receptor; alpha4/beta2 (Rattus norvegicus) (UniProt P09483+P12390); assay: Activation of rat alpha4beta2 nAChR expressed in HEK293 cells assessed as potentiation of acetylcholine-induced current by whole cell patch clamp; format: cell-based
# Procedure, shortened: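 Whole-cell patch-clamp with fast-flow perfusion under physiological ionic conditions; acetylcholine as agonist, holding potential −80 mV; compound also applied alone to check for evoked inward currents.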
# [10] = molecular target: Neuronal acetylcholine receptor; alpha3/beta2 (Homo sapiens, UniProt P17787+P32297); assay: Activation of human alpha3beta2 nAChR assessed as potentiation of submaximal response to nicotine induced current; procedure, shortened: as §1
# Sequence of Neuronal acetylcholine receptor; alpha3/beta2 (P17787 whole entry): as the sequence (P17787 whole entry) above
# Sequence of Neuronal acetylcholine receptor; alpha3/beta2 (P32297 whole entry): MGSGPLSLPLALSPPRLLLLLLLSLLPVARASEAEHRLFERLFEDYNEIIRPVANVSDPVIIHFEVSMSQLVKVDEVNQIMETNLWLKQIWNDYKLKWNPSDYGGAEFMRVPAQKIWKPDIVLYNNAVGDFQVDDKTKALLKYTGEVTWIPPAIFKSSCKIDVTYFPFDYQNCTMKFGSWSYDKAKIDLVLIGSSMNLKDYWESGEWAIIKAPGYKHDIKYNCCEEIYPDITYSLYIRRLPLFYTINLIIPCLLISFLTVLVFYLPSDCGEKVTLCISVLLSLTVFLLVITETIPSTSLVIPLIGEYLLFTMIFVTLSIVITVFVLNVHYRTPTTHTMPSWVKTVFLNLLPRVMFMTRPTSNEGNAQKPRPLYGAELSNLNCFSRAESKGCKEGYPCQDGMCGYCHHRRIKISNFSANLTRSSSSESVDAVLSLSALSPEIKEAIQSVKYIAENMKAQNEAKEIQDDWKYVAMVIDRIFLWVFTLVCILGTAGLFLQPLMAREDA
# [11] = molecular target: Neuronal acetylcholine receptor; alpha3/beta4 (Homo sapiens, UniProt P30926+P32297); assay: Activation of human alpha3beta4 nAChR assessed as potentiation of submaximal response to nicotine induced current; format: protein-complex assay; procedure, shortened: as §1
# Sequence of Neuronal acetylcholine receptor; alpha3/beta4 (P30926 whole entry): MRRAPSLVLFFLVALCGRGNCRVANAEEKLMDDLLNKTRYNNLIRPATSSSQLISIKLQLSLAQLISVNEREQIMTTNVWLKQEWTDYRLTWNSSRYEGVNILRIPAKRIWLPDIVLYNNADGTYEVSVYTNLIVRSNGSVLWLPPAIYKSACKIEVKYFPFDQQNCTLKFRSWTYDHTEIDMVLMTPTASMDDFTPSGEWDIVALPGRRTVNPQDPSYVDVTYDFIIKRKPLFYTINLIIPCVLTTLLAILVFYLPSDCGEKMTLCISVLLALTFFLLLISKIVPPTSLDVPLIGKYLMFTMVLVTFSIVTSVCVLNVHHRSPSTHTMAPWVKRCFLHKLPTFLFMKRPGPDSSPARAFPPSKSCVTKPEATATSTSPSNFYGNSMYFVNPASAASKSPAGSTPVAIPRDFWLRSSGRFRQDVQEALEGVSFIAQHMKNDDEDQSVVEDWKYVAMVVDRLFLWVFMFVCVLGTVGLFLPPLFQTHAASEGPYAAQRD
# Sequence of Neuronal acetylcholine receptor; alpha3/beta4 (P32297 whole entry): as the sequence (P32297 whole entry) above
SMILES,EC50 [1] [nM],Efficacy [2] [%],also measured
Clc1cccc(Cl)c1-c1cc(-c2cnn(C3CCNCC3)c2)on1,410,73,–
Fc1cccc(-c2cc(-c3cnn(C4CCNCC4)c3)on2)c1Cl,230,47,–
Clc1sccc1-c1cc(-c2cnn(C3CCNCC3)c2)on1,130,42,–
c1nn(C2CCNCC2)cc1-c1cc(C2CCCCC2)no1,4600,16,–
Cc1cc(-c2cnn(C3CCNCC3)c2)on1,1300,19,–
Cc1c(-c2cc(-c3ccccc3)no2)cnn1C1CCNCC1,1200,31,–
Fc1cccc(Cl)c1-c1cc(-c2cnn(C3CCNCC3)c2)on1,48,60,–
c1ccc(-c2cc(-c3cnn(C4CCNCC4)c3)on2)cc1,> 100000,–,–
Clc1cnccc1-c1cc(-c2cnn(C3CCNCC3)c2)on1,200,50,–
CN(Cc1cc(-c2ccccc2Cl)no1)C(=O)C1CCNCC1,350,41,EC50 [10]: > 100000 nM; EC50 [11]: > 100000 nM
Fc1ccc(-c2cc(-c3cnn(C4CCNCC4)c3)on2)c(Cl)c1,220,56,–
Fc1ccc(Cl)c(-c2cc(-c3cnn(C4CCNCC4)c3)on2)c1,270,29,–
Clc1ccccc1-c1cc(-c2cnn(C3CCNCC3)c2)on1,120,38,EC50 [10]: > 100000 nM; EC50 [11]: > 100000 nM

# These reach a lower EC50 [1]. Values come first.
EC50 [1] [nM],Efficacy [2] [%],SMILES,also measured
6,66,Cc1c(-c2cc(-c3c(F)cccc3Cl)no2)cnn1C1CCNCC1,–
33,63,Clc1ccccc1-c1cc(-c2cnc(C3CCNCC3)s2)on1,concentration at 1 h [3]: 300 nM; concentration at 1 h [4]: 8500 nM; concentration at 1 h [5]: 21 nM
3,74,CCn1c(-c2cc(-c3c(F)cccc3Cl)no2)cnc1C1(F)CCNCC1,efflux ratio (MDR1): 1; concentration at 1 h [3]: 600 nM; concentration at 1 h [4]: 6500 nM; concentration at 1 h [5]: 29 nM
18,71,Cc1c(-c2cc(-c3ccccc3Cl)no2)cnn1C1CCNCC1,Activity [6]: inactive; EC50 [7]: > 100000 nM; EC50 [8]: 20 nM; Activity [9]: Active; concentration at 1 h [3]: 610 nM; concentration at 1 h [4]: 5200 nM; concentration at 1 h [5]: 130 nM
12,71,Cn1c(-c2cc(-c3c(F)cccc3Cl)no2)cnc1C1CCNCC1,efflux ratio (MDR1): > 10
3,87,CCn1c(-c2cc(-c3c(F)cccc3Cl)no2)cnc1C1CCNCC1,efflux ratio (MDR1): > 10
34,68,Cn1c(-c2cc(-c3c(F)cccc3Cl)no2)cnc1C1(F)CCNCC1,efflux ratio (MDR1): 1
